# Measured values reported in ChEMBL document CHEMBL4043094, “Azobenzene-containing photoswitchable proteasome inhibitors with selective activity and cellular toxicity” (Bioorg Med Chem, 2017).
# Assays:
# [1] = Inhibition of caspase-like activity of 20S proteasome in rabbit 20S proteasome pre-incubated for 10 mins before Suc-Leu-Leu-Val-Tyr-AMC substrate addition and measured after 2 hrs by fluorescence assay; parameters: species or system Oryctolagus cuniculus
# Outline: (§1)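 IC50 (nM) was determined for each compound twice: in its non-irradiated form and again after light irradiation.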
# [2] = Inhibition of chymotrypsin-like activity of 20S proteasome in rabbit 20S proteasome pre-incubated for 10 mins before Suc-Leu-Leu-Val-Tyr-AMC substrate addition and measured after 2 hrs by fluorescence assay; parameters: species or system Oryctolagus cuniculus; outline: as §1
# [3] = test system: HCT-116; test: Cytotoxicity against human HCT116 cells incubated for 48 hrs by 7AAD dye based flow cytometry; format: functional; details: HCT-116, 48 h, read-out: LD50 (the source's name)
# Outline: (§2)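 Apoptosis dose-response over 48 h treatment. Each inhibitor was tested in two forms: the thermally adapted trans state and the cis photostationary state.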
# [4] = test system: MCF-10A; test: Cytotoxicity against human MCF10A cells at 5000 nM incubated for 48 hrs by 7AAD dye based flow cytometry; format: cell-based; details: 5 µM
# [5] = test system: MDA-MB-468; test: Cytotoxicity against human MDA-MB-468 cells incubated for 48 hrs by 7AAD dye based flow cytometry; format: functional; details: MDA-MB-468, 48 h, read-out: LD50 (the source's name); outline: as §2
# [6] = Stability in DMSO; format: physicochemical
# [7] = Cytotoxicity against human MCF10A cells incubated for 48 hrs by 7AAD dye based flow cytometry; format: cell-based, MCF-10A; details: read-out: LD50
IC50 [1],IC50 [2],Compound,CC50 [3],Activity [4],CC50 [5],Stability [6],CC50 at 48 h [7]
110 nM,12 nM,CC(C)C[C@H](NC(=O)[C@H](Cc1ccc(/N=N\c2ccccc2)cc1)NC(=O)OC(C)(C)C)B1OC2C[C@@H]3C[C@@H](C3(C)C)[C@]2(C)O1 (stereo not given in full),–,–,–,–,–
214 nM,41 nM,Cc1cc(C)cc(/N=N\c2ccc(C[C@H](NC(=O)OC(C)(C)C)C(=O)N[C@@H](CC(C)C)B3OC4C[C@@H]5C[C@@H](C5(C)C)[C@]4(C)O3)cc2)c1 (stereo not given in full),–,–,–,–,–
727 nM,29 nM,CC(C)C[C@H](NC(=O)[C@@H](NC(=O)c1cccc(/N=N\c2ccc(-c3ccccc3)cc2)c1)[C@@H](C)O)B1OC2C[C@@H]3C[C@@H](C3(C)C)[C@]2(C)O1 (stereo not given in full),–,–,–,–,–
107 nM,10 nM,CC(C)C[C@H](NC(=O)[C@H](Cc1ccc(/N=N/c2ccccc2)cc1)NC(=O)OC(C)(C)C)B1OC2C[C@@H]3C[C@@H](C3(C)C)[C@]2(C)O1 (stereo not given in full),–,–,–,–,–
868 nM,17 nM,CC(C)C[C@H](NC(=O)[C@@H](NC(=O)c1cccc(/N=N/c2ccccc2)c1)[C@@H](C)O)B1OC2C[C@@H]3C[C@@H](C3(C)C)[C@]2(C)O1 (stereo not given in full),–,–,–,–,–
76 nM,5 nM,CC(C)C[C@H](NC(=O)[C@H](Cc1ccccc1)NC(=O)c1cnccn1)B(O)O [BORTEZOMIB],–,–,–,–,–
498 nM,22 nM,CC(C)C[C@H](NC(=O)[C@@H](NC(=O)c1cccc(/N=N/c2ccc(-c3ccccc3)cc2)c1)[C@@H](C)O)B1OC2C[C@@H]3C[C@@H](C3(C)C)[C@]2(C)O1 (stereo not given in full),–,–,–,–,–
1630 nM,249 nM,Cc1cc(C)cc(/N=N\c2cccc(C(=O)N[C@H](C(=O)N[C@@H](CC(C)C)B3OC4C[C@@H]5C[C@@H](C5(C)C)[C@]4(C)O3)[C@@H](C)O)c2)c1 (stereo not given in full),–,–,–,–,–
211 nM,53 nM,Cc1cc(C)cc(/N=N/c2ccc(C[C@H](NC(=O)OC(C)(C)C)C(=O)N[C@@H](CC(C)C)B3OC4C[C@@H]5C[C@@H](C5(C)C)[C@]4(C)O3)cc2)c1 (stereo not given in full),–,–,–,–,–
759 nM,84 nM,CC(C)C[C@H](NC(=O)[C@@H](NC(=O)c1cccc(/N=N\c2ccccc2)c1)[C@@H](C)O)B1OC2C[C@@H]3C[C@@H](C3(C)C)[C@]2(C)O1 (stereo not given in full),–,–,–,–,–
1620 nM,55 nM,Cc1cc(C)cc(/N=N/c2cccc(C(=O)N[C@H](C(=O)N[C@@H](CC(C)C)B3OC4C[C@@H]5C[C@@H](C5(C)C)[C@]4(C)O3)[C@@H](C)O)c2)c1 (stereo not given in full),–,–,–,–,–
59 nM,10 nM,CC(C)C[C@H](NC(=O)[C@@H](NC(=O)c1cccc(-c2ccccc2)n1)[C@@H](C)O)B(O)O [DELANZOMIB],–,–,–,–,–

Compound,IC50 [1],IC50 [2],CC50 [3],Activity [4],CC50 [5],Stability [6],CC50 at 48 h [7]
CC(C)C[C@H](NC(=O)[C@H](Cc1ccc(/N=N/c2ccc(-c3ccccc3)cc2)cc1)NC(=O)OC(C)(C)C)B1OC2C[C@@H]3C[C@@H](C3(C)C)[C@]2(C)O1 (stereo not given in full),460 nM,11 nM,1030 nM,Non-Toxic,246 nM,–,–
CC(C)C[C@H](NC(=O)[C@H](Cc1ccc(/N=N\c2ccc(-c3ccccc3)cc2)cc1)NC(=O)OC(C)(C)C)B1OC2C[C@@H]3C[C@@H](C3(C)C)[C@]2(C)O1 (stereo not given in full),303 nM,54 nM,212 nM,–,144 nM,> 48 h,683 nM
